Source: ChEMBL document CHEMBL3232815, “Synthesis and anticonvulsant activity of some new pyrazolo[3,4-b]pyrazines and related heterocycles” (2014)

Assays:
Assay type in all cases: functional
Details in all cases: route intraperitoneal
Mus musculus [1] = assay: Anticonvulsant activity in Swiss Webster mouse assessed as PTZ-induced tonic seizures at 10 mg/kg, ip pretreated 20 mins before PTZ challenge and measured 1 hr post PTZ challenge relative to control
Outline: (§1)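 Male adult Swiss–Webster mice, 22–30 g, 12 h light/dark cycle at 25 °C, food and water ad libitum. Compound 10 mg/kg ip (0.2% in corn oil), one group per compound (8 animals), 20 min before PTZ 75 mg/kg ip (1.5% in saline). Watched 1 h for seizure onset (min) and % animals convulsing; 24 h survival noted. Phenobarbital 30 mg/kg reference; p vs PTZ group.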

Mus musculus [2] = assay: Anticonvulsant activity in Swiss Webster mouse assessed as survivors level at 10 mg/kg, ip pretreated 20 mins before PTZ challenge and measured 24 hrs post PTZ challenge relative to control
Outline: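 Male adult Swiss–Webster mice (22–30 g), 8 per group. Compounds are given ip at 10 mg/kg (0.2% in corn oil) 20 min before PTZ 75 mg/kg ip (1.5% in saline), the minimal convulsive dose. Animals are watched for 1 h after PTZ. Survivors are counted at 24 h and expressed as % survivors against the PTZ-only control. Significance is tested at p<0.05 and p<0.01.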

Mus musculus [3] = assay: Anticonvulsant activity in Swiss Webster mouse assessed as PTZ-induced clonic seizures at 10 mg/kg, ip pretreated 20 mins before PTZ challenge and measured 1 hr post PTZ challenge relative to control; outline: as §1
Mus musculus [4] = assay: Anticonvulsant activity in Swiss Webster mouse assessed as PTZ-induced clonic seizures at 30 mg/kg, ip pretreated 20 mins before PTZ challenge and measured 1 hr post PTZ challenge relative to control
Outline: (§2)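 Male adult Swiss–Webster mice (22–30 g), 8 per group, with a 12 h light/dark cycle at 25 °C. The reference drug phenobarbital sodium is given at 30 mg/kg ip 20 min before PTZ 75 mg/kg ip (1.5% solution in saline). Clonic and tonic seizure onset (min) and % animals convulsing are scored over 1 h. Survivors are counted at 24 h. Comparison is with the PTZ-only group.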

Mus musculus [5] = assay: Anticonvulsant activity in Swiss Webster mouse assessed as PTZ-induced tonic seizures at 30 mg/kg, ip pretreated 20 mins before PTZ challenge and measured 1 hr post PTZ challenge relative to control; outline: as §2
Mus musculus [6] = assay: Anticonvulsant activity in Swiss Webster mouse assessed as survivors level at 30 mg/kg, ip pretreated 20 mins before PTZ challenge and measured 24 hrs post PTZ challenge relative to control; outline: as §2

SMILES | Activity (Mus musculus [1]) | survival at 10 mg/kg (Mus musculus [2]) | Activity (Mus musculus [3]) | Activity (Mus musculus [4]) | Activity (Mus musculus [5]) | survival at 30 mg/kg (Mus musculus [6])
Cc1nn(-c2ccccc2)c2nc(-c3ccccc3)c(-c3nn4cc(-c5ccccc5)nc4s3)nc12 | 12.5% | 87.5% | 87.5% |  |  | 
Cc1nn(-c2ccccc2)c2nc(-c3ccccc3)c(C(=O)NN3C(=O)CSC3(C)C)nc12 | 75% | 25% | 100% |  |  | 
Cc1nn(-c2ccccc2)c2nc(-c3ccccc3)c(C(=O)NN3C(=O)CSC34CCCC4)nc12 | 25% | 75% | 100% |  |  | 
Cc1nn(-c2ccccc2)c2nc(-c3ccccc3)c(-c3nn4cc(-c5ccc(Br)cc5)nc4s3)nc12 | 37.5% | 62.5% | 87.5% |  |  | 
Cc1nn(-c2ccccc2)c2nc(-c3ccccc3)c(C(=O)NN3C(=O)CSC34CCCCC4)nc12 | 100% | 0% | 100% |  |  | 
Cc1nn(-c2ccccc2)c2nc(-c3ccccc3)c(C(=O)NN3C(=O)CSC3c3ccc(Cl)cc3)nc12 (stereo not given) | 25% | 75% | 75% |  |  | 
Cc1nn(-c2ccccc2)c2nc(-c3ccccc3)c(C(=O)NN3C(=O)CSC3c3ccc([N+](=O)[O-])cc3)nc12 (stereo not given) | 25% | 75% | 87.5% |  |  | 
COc1ccc(C2SCC(=O)N2NC(=O)c2nc3c(C)nn(-c4ccccc4)c3nc2-c2ccccc2)cc1OC (stereo not given) | 0% | 100% | 87.5% |  |  | 
CCC1(c2ccccc2)C(=O)N=C([O-])NC1=O.[Na+] (stereo not given) [PHENOBARBITAL SODIUM] |  |  |  | 0% | 0% | 100%
Cc1nn(-c2ccccc2)c2nc(-c3ccccc3)c(C(=O)NN3C(=O)CSC3c3ccccc3)nc12 (stereo not given) | 12.5% | 87.5% | 75% |  |  | 
